Published values from different studies.
Protocols differ between the studies behind these lines.
DYRK3: Dual specificity tyrosine-phosphorylation-regulated kinase 3 (DYRK3, Homo sapiens, UniProt O43781)
BRWD1 BD2: Bromodomain and WD repeat-containing protein 1, BD2 (BRWD1, Homo sapiens, UniProt Q9NSI6)
DYRK1B: Dual specificity tyrosine-phosphorylation-regulated kinase 1B (DYRK1B, Homo sapiens, UniProt Q9Y463)
PTGS2: Prostaglandin G/H synthase 2 (PTGS2, Homo sapiens, UniProt P35354)
CDKL5: Cyclin-dependent kinase-like 5 (CDKL5, Homo sapiens, UniProt O76039)
NUAK1: NUAK family SNF1-like kinase 1 (NUAK1, Homo sapiens, UniProt O60285)

O=C(O)c1ccc2c(c1)nc(Nc1ccc(Cl)cc1)c1ccncc12  remaining activity (DYRK3; enzyme activity, inhibitor, radiometric; 1 µM): 2%
N=C(N)NCCC[C@H](NC(=O)[C@H](CC(=O)O)NC(=O)[C@H](Cc1c[nH]c2ccccc12)NC(=O)[C@H](CCCNC(=N)N)NC(=O)[C@@H](N)Cc1ccccc1)C(=O)N[C@@H](Cc1ccccc1)C(=O)NCC(=O)O  Emax (Melanocyte-stimulating hormone receptor (Mc1r, Mus musculus, UniProt Q01727); cAMP, agonist; HEK293): 30%
Cc1cc2c(cc1N1C(=O)c3cccc4c(Cl)ccc(c34)C1=O)n(C)c(=O)n2C  ΔTm (Bromodomain testis-specific protein, BD2 (BRDT, Homo sapiens, UniProt Q58F21); thermal stability, DSF; 10 µM): -1 °C
C[S+]([O-])c1ccc(-c2nc(-c3ccncc3)c(-c3ccc(F)cc3)[nH]2)cc1 (stereo not shown)  ΔTm (BRWD1 BD2; thermal stability, DSF; 10 µM): 1.32 °C
N#Cc1cccc(Nc2nc3cc(C(=O)O)ccc3c3cnccc23)c1  remaining activity (DYRK1B; enzyme activity, inhibitor, radiometric; 1 µM): 10%
C=C[C@@]1(C)C=C2CC[C@@H]3[C@](C)(CCC[C@@]3(C)C(=O)O)[C@H]2CC1  inhibition (PTGS2; enzyme activity, inhibitor; 15.63 µg/mL): 85.3%
O=C(O)c1ccc2c(c1)nc(Nc1ccccc1)c1ccncc12  remaining activity (DYRK1B; enzyme activity, inhibitor, radiometric; 1 µM): 73%
COc1cc(/C=C/C(=O)CC(=O)/C=C/c2ccc(O)c(OC)c2)ccc1O  activity vs control (Rho-associated protein kinase 2 (Rock2, Rattus norvegicus, UniProt Q62868); enzyme activity, inhibitor; 1 µM): 90%
O=C(O)c1ccc2c(c1)nc(NCCc1ccccc1)c1ncncc12  remaining activity (DYRK1B; enzyme activity, inhibitor, radiometric; 1 µM): 123%
O=c1cc(-c2ccc(O)cc2)oc2cc(O)cc(O)c12  inhibition (PTGS2; enzyme activity, inhibitor; 31.25 µg/mL): 100%
CCN1CCN(Cc2ccc(NC(=O)c3ccc(C)c(Oc4ccnc5[nH]ccc45)c3)cc2C(F)(F)F)CC1  inhibition (Inositol-tetrakisphosphate 1-kinase (Homo sapiens, UniProt Q13572); target engagement in cells, inhibitor, chemoproteomics; Huh-7; 1 µM): -10.6%
O=C(O)c1ccc2c(c1)nc(Nc1ccc3ccccc3c1)c1ccncc12  remaining activity (DYRK3; enzyme activity, inhibitor, radiometric; 1 µM): 4%
Nc1ncnc2occ(-c3ccc(NC(=O)Nc4cc(C(F)(F)F)ccc4F)cc3)c12  remaining signal (CDKL5; cell-free assay; 20 µM): 4.3%
COc1ccc2c(c1)c(CC(=O)O)c(C(F)(F)F)n2C(=O)c1ccc(Cl)cc1  kinact/KI (PTGS2; enzyme activity, inhibitor): 13000 M⁻¹ s⁻¹
Cn1nnc2ccc(NC(=O)c3cccc(C(=O)O)c3)cc21  ΔTm (CREB-binding protein, bromodomain (CREBBP, Homo sapiens, UniProt Q92793); thermal stability, DSF; 100 µM): 2 °C
Oc1ccc(-c2nc(-c3ccncc3)c(-c3ccc(F)cc3)[nH]2)cc1  ΔTm (Bromodomain testis-specific protein, BD1 (BRDT, Homo sapiens, UniProt Q58F21); thermal stability, DSF; 10 µM): -0.47 °C
O=C(O)c1ccc(O)cc1  inhibition (PTGS2; enzyme activity, inhibitor; 3.9 µg/mL): 61.1%
N#Cc1cccc(Nc2nc3cc(C(=O)O)ccc3c3cncnc23)c1  remaining activity (DYRK1B; enzyme activity, inhibitor, radiometric; 1 µM): 87%
COc1ccc(-c2cc(=O)c3c(O)cc(O[C@@H]4O[C@H](CO)[C@@H](O)[C@H](O)[C@H]4O)cc3o2)cc1O  inhibition (PTGS2; enzyme activity, inhibitor; 31.25 µg/mL): 100%
NS(=O)(=O)c1ccc(Nc2nc(-c3ccc(F)cc3)c3ccccc3n2)cc1  remaining binding (BRWD1 BD2; binding, competition with immobilised ligand; 1 µM): 88%
O=C(NCCCNc1nc(Nc2cccc(NC(=O)N3CCCC3)c2)ncc1C1CC1)C1CCC1  remaining activity (NUAK1; enzyme activity, inhibitor, radiometric; 1 µM): 51%
O=C(O)c1ccc2c(c1)nc(Nc1ccc(F)c(Cl)c1)c1ccncc12  remaining activity (DYRK1B; enzyme activity, inhibitor, radiometric; 1 µM): 22%
O=c1cc(-c2ccc(O)c(O)c2)oc2cc(O)cc(O)c12  inhibition (PTGS2; enzyme activity, inhibitor; 0.12 µg/mL): 21.6%
O=C(O)c1ccc2c(c1)nc(Nc1ccc(Cl)cc1)c1ncncc12  remaining activity (DYRK1B; enzyme activity, inhibitor, radiometric; 1 µM): 80%
Cc1ccc(C(=O)Nc2ccc(CN3CCN(C)CC3)c(C(F)(F)F)c2)cc1C#Cc1cnc2cccnn12  remaining activity (CDKL5; enzyme activity; 23.5 nM): 100%
Cc1cnc(Nc2ccc(OCCN3CCCC3)cc2)nc1Nc1cccc(S(=O)(=O)NC(C)(C)C)c1  ΔTm (Transcription intermediary factor 1-beta (TRIM28, Homo sapiens, UniProt Q13263); thermal stability, DSF; 10 µM): 0.08 °C
COC(=O)c1ccc(O)cc1  inhibition (PTGS2; enzyme activity, inhibitor; 0.98 µg/mL): 0%
CN(C)C1CCN(CC#Cc2nn(C3CCCC3)c3nc(NCc4ccccc4)ncc23)C1 (stereo not shown)  inhibition (NUAK1; enzyme activity, inhibitor, FRET; 0.1 µM): 0%
